Results on four compounds are retold here after ChEMBL document CHEMBL1122522, “Conformationally restricted retinoids” (1984).

Assay [1] has as its system Cricetinae gen. sp. The experiment in a line: Activity of compound the was expressed as ratio of active hamster tracheal organ cultures(TOC) to the total cultures at 10e-8 M concentration; 1/5. It is filed as functional, Cricetulus griseus, Trachea. In a few lines:
(§1)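 Tracheal organ cultures came from vitamin A-deficient hamsters. Each culture was scored for reversal of keratinization and reported as active cultures out of total cultures at each retinoid concentration tested (10⁻⁸ to 10⁻¹² M). The protocol followed earlier published methods.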

Assay [2] has as its system Cricetinae gen. sp. The assay is described as follows: Molarity required to effect reversal of keratinization in 50% of cultures. It is filed as functional, Cricetulus griseus.
Assay [3] relates to Cricetinae gen. sp. The assay is described as follows: Activity of compound the was expressed as ratio of active hamster tracheal organ cultures(TOC) to the total cultures at 10e-9 M concentration; 1/5. It is filed as functional, Cricetulus griseus, Trachea. An outline of the steps: as §1
In assay [4] the test system is Cricetinae gen. sp. The experiment in a line: Activity of compound the was expressed as ratio of active hamster tracheal organ cultures(TOC) to the total cultures at 10e-10 M concentration; 1/6. It is filed as functional, Cricetulus griseus, Trachea. An outline of the steps: as §1
Assay [5] has as its system Cricetinae gen. sp. The assay is described as follows: Activity of compound the was expressed as ratio of active hamster tracheal organ cultures(TOC) to the total cultures at 10e-8 M concentration; 4/7. The assay is classed as functional, Cricetulus griseus, Trachea. In a few lines:
as §1

In assay [6] the test system is Cricetinae gen. sp. The assay is described as follows: Activity of compound the was expressed as ratio of active hamster tracheal organ cultures(TOC) to the total cultures at 10e-9 M concentration; 3/7. The assay is classed as functional, Cricetulus griseus, Trachea. In a few lines:
as §1

Assay [7] deals with T1, Ornithine decarboxylase (Mus musculus) (UniProt P00860).
T1 sequence (whole entry): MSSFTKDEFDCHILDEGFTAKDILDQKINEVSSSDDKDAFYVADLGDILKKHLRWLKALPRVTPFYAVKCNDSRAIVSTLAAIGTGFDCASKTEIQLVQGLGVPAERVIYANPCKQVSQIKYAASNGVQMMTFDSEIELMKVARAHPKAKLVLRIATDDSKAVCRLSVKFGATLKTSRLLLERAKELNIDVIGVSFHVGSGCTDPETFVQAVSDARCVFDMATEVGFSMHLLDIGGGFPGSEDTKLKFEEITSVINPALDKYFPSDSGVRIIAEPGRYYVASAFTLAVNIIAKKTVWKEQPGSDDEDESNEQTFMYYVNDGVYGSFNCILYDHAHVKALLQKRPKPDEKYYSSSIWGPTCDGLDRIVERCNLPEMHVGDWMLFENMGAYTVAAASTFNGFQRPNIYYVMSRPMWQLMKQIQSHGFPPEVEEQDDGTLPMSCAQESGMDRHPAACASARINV
The assay is described as follows: Inhibition of the induction of ornithine decarboxylase in mouse epidermis by the tumor promoter 12-O-tetradecanoylphorbol-13-acetate (ODC) at dose 17 nmol * p<0.01.

Assay [8] has as its target T1, Ornithine decarboxylase (Mus musculus). The assay is described as follows: Inhibition of the induction of ornithine decarboxylase in mouse epidermis by the tumor promoter 12-O-tetradecanoylphorbol-13-acetate (ODC) at dose 1.7 nmol * Inhibition not significant.
In assay [9] the test system is Cricetinae gen. sp. The assay is described as follows: Activity of compound the was expressed as ratio of active hamster tracheal organ cultures(TOC) to the total cultures at 10e-10 M concentration; 1/7. It is filed as functional, Cricetulus griseus, Trachea. In a few lines: as §1
Assay [10] relates to Cricetinae gen. sp. The experiment in a line: Activity of compound the was expressed as ratio of active hamster tracheal organ cultures(TOC) to the total cultures at 10e-9 M concentration; 1/7. The assay is classed as functional, Cricetulus griseus, Trachea. In a few lines:
as §1

Assay [11] deals with Cricetinae gen. sp. The assay is described as follows: Activity of compound the was expressed as ratio of active hamster tracheal organ cultures(TOC) to the total cultures at 10e-8 M concentration; 2/7. It is filed as functional, Cricetulus griseus, Trachea. In a few lines:
as §1

In assay [12] the target is T1, Ornithine decarboxylase (Mus musculus). The assay is described as follows: Inhibition of the induction of ornithine decarboxylase in mouse epidermis by the tumor promoter 12-O-tetradecanoylphorbol-13-acetate (ODC) at dose 17 nmol; Inhibition not significant.
Assay [13] shares this target. The experiment in a line: Inhibition of the induction of ornithine decarboxylase in mouse epidermis by the tumor promoter 12-O-tetradecanoylphorbol-13-acetate (ODC) at dose 1.7 nmol; Inhibition not significant.
The target is the same in assay [14]. The assay is described as follows: Inhibition of the induction of ornithine decarboxylase in mouse epidermis by the tumor promoter 12-O-tetradecanoylphorbol-13-acetate (ODC) at dose 1.7 nmol.

For `CC1=C(/C=C/c2ccc(/C(C)=C/C(=O)O)cc2)C(C)(C)CCC1`, the Activity in assay [1] and in assay [3] was 1% each time. Besides, the ED50 in assay [2] is given as over 1e-08.

For orientation: inhibition means the percentage by which the read-out fell short of the control. For `CCOC(=O)c1ccc(/C=C/c2ccc3c(c2)C2CCC3C2)cc1` (configuration not stated), the results for the Activity in [4], in [5] and in assay [6] were 1%, 4% and 43%, respectively. Also, the ED50 in assay [2] was 3e-09. Further, the inhibition in assay [7] amounted to 39%; in assay [8], 15%.

For the compound `CC1=C(c2ccc(/C=C/C(C)=C/C(=O)O)c(C)c2)C(C)(C)CCC1`, the Activity is 1% in [9], 1% in assay [10] and 2% in assay [11]. In addition, the ED50 in assay [2] is over 1e-08. The inhibition was found to be 23% in assay [12] and 9% in assay [13].

With `CC1=C(/C=C/C(C)=C/c2ccc(C(=O)O)cc2)C(C)(C)CCC1`, the ED50 in assay [2] stood at 3e-10. Also, in [14], the inhibition was determined as 77%.
